Active and inactive are the calls of the source. The calls are words filed in the database; no cut-off is given here.
Assays:
[1] = target: T1, Amine oxidase [flavin-containing] B (Homo sapiens, UniProt P27338)
T1 sequence (P27338 whole entry): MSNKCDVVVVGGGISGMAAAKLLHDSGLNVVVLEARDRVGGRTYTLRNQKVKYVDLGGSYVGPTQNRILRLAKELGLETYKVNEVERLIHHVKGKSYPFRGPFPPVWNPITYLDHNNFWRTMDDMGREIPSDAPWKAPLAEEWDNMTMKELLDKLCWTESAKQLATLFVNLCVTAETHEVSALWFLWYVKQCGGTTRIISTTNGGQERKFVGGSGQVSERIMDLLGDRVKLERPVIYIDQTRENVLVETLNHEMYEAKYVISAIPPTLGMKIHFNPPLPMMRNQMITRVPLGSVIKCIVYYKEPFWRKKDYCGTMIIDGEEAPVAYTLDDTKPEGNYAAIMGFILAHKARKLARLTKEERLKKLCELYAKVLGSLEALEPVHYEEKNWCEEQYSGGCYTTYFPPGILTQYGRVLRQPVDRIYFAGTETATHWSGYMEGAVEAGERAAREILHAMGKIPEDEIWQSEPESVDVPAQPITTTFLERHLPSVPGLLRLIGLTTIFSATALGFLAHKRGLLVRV

[2] = target: T2, Amine oxidase [flavin-containing] A (Homo sapiens, UniProt P21397); assay: Inhibition of human recombinant MAOA at 100 uM using p-tyramine as substrate incubated for 15 mins by fluorimetric method; conditions: 0.25 h
T2 sequence (P21397 whole entry): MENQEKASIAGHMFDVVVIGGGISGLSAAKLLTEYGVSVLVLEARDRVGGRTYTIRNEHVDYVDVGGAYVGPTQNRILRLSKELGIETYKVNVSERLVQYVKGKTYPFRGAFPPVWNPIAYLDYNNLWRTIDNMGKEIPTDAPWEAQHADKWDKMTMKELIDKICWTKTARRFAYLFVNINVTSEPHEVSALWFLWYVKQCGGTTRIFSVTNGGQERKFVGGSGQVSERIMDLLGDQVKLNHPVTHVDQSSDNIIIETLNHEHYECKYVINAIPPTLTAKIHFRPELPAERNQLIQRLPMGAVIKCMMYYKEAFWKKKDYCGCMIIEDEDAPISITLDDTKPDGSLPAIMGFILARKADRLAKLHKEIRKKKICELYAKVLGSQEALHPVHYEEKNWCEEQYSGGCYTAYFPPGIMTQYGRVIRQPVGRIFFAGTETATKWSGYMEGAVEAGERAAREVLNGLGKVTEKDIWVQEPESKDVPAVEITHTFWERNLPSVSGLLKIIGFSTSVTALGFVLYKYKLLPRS
Method in brief: (§1)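 Recombinant hMAO-A or hMAO-B (baculovirus-infected BTI insect cells), amount set to oxidize 165 pmol p-tyramine/min, preincubated with compound 15 min at 37 °C. Reaction started with Amplex Red, 1 U/mL horseradish peroxidase and 1 mM p-tyramine. Resorufin fluorescence read at 37 °C (ex 545/em 590 nm), minus enzyme-free phosphate-buffer background.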

[3] = target: T3, Acetylcholinesterase (Homo sapiens, UniProt P22303); assay: Inhibition of human recombinant AChE using acetylthiocholine iodide as substrate preincubated for 5 mins followed by substrate addition measured for 5 mins by Ellman's method
T3 sequence (P22303 whole entry): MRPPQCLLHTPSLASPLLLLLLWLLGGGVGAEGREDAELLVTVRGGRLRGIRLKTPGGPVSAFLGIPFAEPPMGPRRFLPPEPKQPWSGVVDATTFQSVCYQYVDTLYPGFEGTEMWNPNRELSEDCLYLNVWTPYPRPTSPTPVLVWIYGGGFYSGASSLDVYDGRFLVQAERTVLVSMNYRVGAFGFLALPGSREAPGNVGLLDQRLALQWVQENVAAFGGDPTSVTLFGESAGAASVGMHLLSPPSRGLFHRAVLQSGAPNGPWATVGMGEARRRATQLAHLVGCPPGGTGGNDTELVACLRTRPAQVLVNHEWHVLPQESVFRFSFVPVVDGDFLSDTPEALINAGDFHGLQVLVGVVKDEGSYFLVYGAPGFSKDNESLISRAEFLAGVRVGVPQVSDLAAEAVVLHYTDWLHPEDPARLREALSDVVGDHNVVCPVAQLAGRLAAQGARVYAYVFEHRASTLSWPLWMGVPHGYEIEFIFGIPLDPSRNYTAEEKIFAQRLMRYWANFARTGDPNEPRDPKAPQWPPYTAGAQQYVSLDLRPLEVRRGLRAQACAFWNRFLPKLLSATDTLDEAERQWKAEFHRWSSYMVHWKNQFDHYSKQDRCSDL

[4] = target: T4, Cholinesterase (Homo sapiens, UniProt P06276); assay: Inhibition of human serum BuChE using butyrylthiocholine as substrate preincubated for 5 mins followed by substrate addition measured for 5 mins by Ellman's method
T4 sequence (P06276 whole entry): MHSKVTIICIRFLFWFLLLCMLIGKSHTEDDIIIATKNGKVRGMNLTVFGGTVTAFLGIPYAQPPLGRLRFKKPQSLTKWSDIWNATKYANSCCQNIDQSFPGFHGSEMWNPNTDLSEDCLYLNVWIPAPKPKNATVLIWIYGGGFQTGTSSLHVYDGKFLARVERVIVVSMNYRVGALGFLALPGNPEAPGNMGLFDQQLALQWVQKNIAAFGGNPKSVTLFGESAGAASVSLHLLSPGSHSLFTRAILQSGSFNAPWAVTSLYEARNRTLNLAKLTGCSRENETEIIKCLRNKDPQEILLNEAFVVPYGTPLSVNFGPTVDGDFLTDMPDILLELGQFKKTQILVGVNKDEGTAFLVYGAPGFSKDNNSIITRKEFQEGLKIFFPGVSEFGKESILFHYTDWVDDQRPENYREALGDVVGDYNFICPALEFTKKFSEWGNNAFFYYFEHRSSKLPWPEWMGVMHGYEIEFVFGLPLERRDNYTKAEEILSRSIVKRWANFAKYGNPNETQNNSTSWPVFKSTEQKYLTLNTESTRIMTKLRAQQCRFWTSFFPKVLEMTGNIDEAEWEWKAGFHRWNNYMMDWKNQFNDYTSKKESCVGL
Method in brief: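 Spectrophotometric Ellman assay with butyrylcholinesterase from human serum, with donepezil as reference. IC50 is reported in µM as mean ± SEM, n = 5.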

[5] = target: Beta-secretase 1 (Homo sapiens) (UniProt P56817); assay: Inhibition of human BACE1 at 10 uM using Rh-EVNLDAEFK-Quencher as substrate after 60 mins by FRET assay relative to control
Sequence of Beta-secretase 1 (Homo sapiens) (P56817 whole entry): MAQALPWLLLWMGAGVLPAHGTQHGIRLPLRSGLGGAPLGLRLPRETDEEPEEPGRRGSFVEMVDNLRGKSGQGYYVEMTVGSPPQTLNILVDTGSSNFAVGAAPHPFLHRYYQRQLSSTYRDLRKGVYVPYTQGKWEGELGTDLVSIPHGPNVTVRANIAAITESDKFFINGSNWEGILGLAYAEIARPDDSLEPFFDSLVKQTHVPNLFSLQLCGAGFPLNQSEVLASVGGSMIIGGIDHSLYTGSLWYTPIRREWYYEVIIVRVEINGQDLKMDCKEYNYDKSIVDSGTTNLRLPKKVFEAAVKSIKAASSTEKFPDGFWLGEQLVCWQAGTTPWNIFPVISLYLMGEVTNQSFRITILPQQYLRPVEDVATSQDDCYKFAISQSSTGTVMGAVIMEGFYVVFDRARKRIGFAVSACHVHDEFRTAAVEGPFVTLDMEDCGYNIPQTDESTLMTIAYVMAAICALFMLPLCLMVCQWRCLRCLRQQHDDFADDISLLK
Method in brief: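 FRET-based assay on human recombinant BACE-1, run per the manufacturer's protocol; compounds tested at 10 μM, read as percent inhibition.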

[6] = target: T4, Cholinesterase; assay: Inhibition of human serum BuChE at 10 uM using butyrylthiocholine as substrate preincubated for 5 mins followed by substrate addition measured for 5 mins by Ellman's method relative to control
Method in brief: (§2)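 Spectrophotometric Ellman assay with recombinant human AChE or BuChE from human serum. Percent inhibition is given at a single concentration of 10 µM. Results are mean ± SEM, n = 5.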

[7] = target: T2, Amine oxidase [flavin-containing] A; assay: Inhibition of human recombinant MAOA using p-tyramine as substrate incubated for 15 mins by fluorimetric method
[8] = target: T3, Acetylcholinesterase; assay: Inhibition of human recombinant AChE at 10 uM using acetylthiocholine iodide as substrate preincubated for 5 mins followed by substrate addition measured for 5 mins by Ellman's method relative to control
Method in brief: as §2

[9] = Antioxidant activity assessed as AAPH free radical scavenging activity by measuring trolox equivalent by oxygen radical absorbance capacity method; format: functional
Method in brief: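 Oxygen radical absorbance capacity (ORAC) assay with trolox as the standard. Fluorescence was read on a plate reader with 485-P excitation and 520-P emission filters. Values are expressed as trolox equivalents, mean ± SEM (n = 5).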

[10] = target: T1, Amine oxidase [flavin-containing] B; assay: Inhibition of human recombinant MAOB at 100 uM using p-tyramine as substrate incubated for 15 mins by fluorimetric method; conditions: 0.25 h
Method in brief: as §1

[11] = Potentiation of rotenone/oligomycin A-induced mitochondrial oxidative stress in human SH-SY5Y cells at 0.1 to 3 uM after 24 hrs by MTT assay; format: ADME, cell-based
Method in brief: (§3)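 SH-SY5Y cells, passage <13, were seeded at 8x10^4/well for 2 days. Then co-incubated 24 h with compound (0.1, 0.3, 1, 3 µM) plus rotenone 30 µM/oligomycin A 10 µM in F-12/EMEM with 1% FBS; 0.1% DMSO vehicle and 10 nM melatonin control. MTT 0.5 mg/ml final, 2 h at 37 °C, formazan in DMSO read at 540 nm. Normalized to untreated control; triplicates of ≥3 cultures, mean ± SEM.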

[12] = test system: SH-SY5Y; assay: Neuroprotective activity against rotenone/oligomycin A-induced mitochondrial oxidative stress in human SH-SY5Y cells assessed as increase in cell viability at 0.3 uM after 24 hrs by MTT assay relative to control; format: functional
Method in brief: as §3

[13] = test system: Neural stem cell; assay: (§4) Induction of differentiation of C57BL/6 mouse subgranular zone-derived neural stem cell into neuronal phenotype assessed as increase in level of beta-3 tubulin expressing cells in neurosphere at 10 uM preincubated for 7 days followed by cell attachment onto poly-L-lysine-coated coverslip in presence of serum and absence of exogenous growth factor for 3 days by DAPI staining-based florescence microscopy; format: functional
Method in brief: (§5)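 Adult (3-month) male C57BL/6 mouse SGZ dentate gyrus neural stem cells grown as neurospheres for 7 days with compound (10 µM). Then adhered on 100 μg/mL poly-L-lysine coverslips for 3 more days with serum, without exogenous growth factors, compound present. Immunocytochemistry for β-III-tubulin (TuJ) and MAP-2 with Alexa-fluor secondaries and DAPI nuclei, imaged by fluorescence microscopy, inner and distal neurosphere areas.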

[14] = test system: Neural stem cell; assay: as §4, with “MAP2” for “beta-3 tubulin”; format: functional
Method in brief: as §5

SMILES	IC50 [1] [µM]	inhibition at 100 µM [2] [%]	IC50 [3] [µM]	IC50 [4] [µM]	inhibition [5] [%]	inhibition [6] [%]	IC50 [7] [µM]	inhibition [8] [%]	Activity [9] [equiv]	inhibition at 100 µM [10] [%]	Activity [11]	Activity [12]	Activity [13]	Activity [14]
COc1cccc(/C=C/C(=O)NCCC2CCN(Cc3ccccc3)CC2)c1	> 100	45 to 55	0.75	0.98	–	–	–	–	–	–	–	–	–	–
COc1ccc(/C=C/C(=O)Nc2ccc(CN(C)Cc3ccccc3)cc2)cc1	> 100	–	5.76	–	23 to 33	25	> 100	–	–	–	–	–	–	–
CN(Cc1ccccc1)Cc1ccc(NC(=O)/C=C/c2ccc(O)cc2)cc1	29	–	–	–	–	30	29.7	46	1.8	–	–	–	–	–
COc1cc(/C=C/C(=O)Nc2ccc(CN(C)Cc3ccccc3)cc2)ccc1O	–	–	–	–	23 to 33	45	–	33	1.5	–	–	–	–	–
COc1cccc(/C=C/C(=O)Nc2ccc(CN(C)Cc3ccccc3)cc2)c1	> 100	–	4.67	–	23 to 33	35	> 100	–	0.6	–	–	–	–	–
COc1ccc(/C=C/C(=O)NCCC2CCN(Cc3ccccc3)CC2)cc1	–	45 to 55	0.49	0.76	–	–	–	–	–	45 to 55	–	–	–	–
COc1cc(/C=C/C(=O)NCCC2CCN(Cc3ccccc3)CC2)ccc1O	13.1	–	0.39	0.076	–	–	11.4	–	1.8	–	Non-Toxic	30 - 35%	–	–
COc1cc(/C=C/C(=O)Nc2cccc(CN(C)Cc3ccccc3)c2)ccc1O	7.7	–	5.99	5.89	23 to 33	–	4.5	–	1.4	–	Non-Toxic	30 - 35%	–	–
O=C(/C=C/c1ccc(O)cc1O)NCCC1CCN(Cc2ccccc2)CC1	8.3	–	0.99	0.26	–	–	5.5	–	1.3	–	–	–	–	–
COc1ccc(/C=C/C(=O)NCCC2CCN(Cc3ccccc3)CC2)cc1OC	–	–	0.26	0.69	–	–	> 100	–	0.4	45 to 55	–	–	–	–
O=C(/C=C/c1ccc(O)c(O)c1)NCCC1CCN(Cc2ccccc2)CC1	6	–	1.75	0.69	–	–	3.5	–	1	–	–	–	Active	Active
O=C(/C=C/c1cccc(O)c1)NCCC1CCN(Cc2ccccc2)CC1	> 100	45 to 55	1.12	1.02	–	–	–	–	2.2	–	–	–	–	–
COc1ccc(/C=C/C(=O)Nc2ccc(CN(C)Cc3ccccc3)cc2)c(OC)c1	> 100	–	8.73	> 10	–	–	> 100	–	0.5	–	–	–	–	–
O=C(/C=C/c1ccc(O)cc1)NCCC1CCN(Cc2ccccc2)CC1	> 100	–	1.01	0.93	–	–	57.5	–	1.7	–	–	–	–	–
COc1ccc(/C=C/C(=O)Nc2ccc(CN(C)Cc3ccccc3)cc2)cc1OC	–	–	3.98	> 10	–	–	–	–	0.4	–	–	–	–	–
COc1ccc(/C=C/C(=O)NCCC2CCN(Cc3ccccc3)CC2)c(OC)c1	> 100	–	0.63	4.39	–	–	> 100	–	–	–	–	–	–	–
CN(Cc1ccccc1)Cc1ccc(NC(=O)/C=C/c2cccc(O)c2)cc1	–	45 to 55	3.49	–	–	46	–	–	3.2	45 to 55	Non-Toxic	30 - 35%	–	–

Source: ChEMBL document CHEMBL3860024, “New cinnamic - N-benzylpiperidine and cinnamic - N,N-dibenzyl(N-methyl)amine hybrids as Alzheimer-directed multitarget drugs with antioxidant, cholinergic, neuroprotective and neurogenic properties” (Eur J Med Chem, 2016)
